S1P4 antag – blocks the human S1P4 receptor; inhibition, % at 4.98 µM; O95977; S1P4-expressing cells, antagonist mode, reporter read-out; actives 0.26% (n = 220,000); in the data active means inhibition above about 29%
Lmaj promast – Leishmania major promastigote growth inhibition | actives 9% (n = 200,000) | inhibition, % at 10 µM | Leishmania major promastigotes, resazurin fluorescence viability; in the data active means inhibition above about 50%;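 further: promastigotes grown with compound for 44 hours at 28 °C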
S1P4 ag – human S1P4 receptor agonism; O95977; S1P4-expressing cell line, agonist reporter assay; activation, % at 4.98 µM; actives 0.35% (n = 220,000); in the data active means activation above about 11%
S1P3 antagonist – antagonists of human S1P3 receptor. Q99500. actives 0.27% (n = 170,000). inhibition, % at 4.98 µM. CHO S1P3 NFAT-BLA reporter, FRET fluorescence, antagonist mode. AID 485;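 active means inhibition above the plate cutoff, the mean inhibition of test wells on that plate plus 3 SD, cut at about 28% in these data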;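 further: cells challenged with S1P at its EC80 of 0.8 µM; blue over green emission ratio from cleaved BLA substrate after 4 h stimulation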
Target sequence (Q99500 whole entry, looked up): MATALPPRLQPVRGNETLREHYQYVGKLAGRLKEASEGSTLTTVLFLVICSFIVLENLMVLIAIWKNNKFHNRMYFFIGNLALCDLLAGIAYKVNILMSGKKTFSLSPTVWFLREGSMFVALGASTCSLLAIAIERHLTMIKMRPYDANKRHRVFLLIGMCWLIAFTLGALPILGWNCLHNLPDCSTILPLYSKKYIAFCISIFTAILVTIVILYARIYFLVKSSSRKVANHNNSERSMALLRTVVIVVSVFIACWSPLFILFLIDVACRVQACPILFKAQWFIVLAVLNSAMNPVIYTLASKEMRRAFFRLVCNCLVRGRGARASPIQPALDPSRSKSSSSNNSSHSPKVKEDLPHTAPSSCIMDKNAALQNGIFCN
Mdm2 ligase inh – Mdm2 E3 ligase (human) inhibition | AID 1230 | signal enhancement, % at 5 µM | actives 0.11% (n = 210,000) | cell-based MDM2 ubiquitination luciferase reporter, 2 h; 0 = plate control, 100 = twice control, blank-subtracted;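 active means signal enhancement of 30% or more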;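 further: luminescence tracks abundance of the self-degrading MDM2-luciferase fusion protein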
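System: stable MDM2–luciferase fusion reporter cells / Input: 2000 cells seeded into each well / Schedule: 4 h settle plus 2 h compound, 37 °C / Compound: single-point 5 µM / Buffer or medium: cells held in DMEM / Benchmarks: control and blank well means / Evaluation: percent signal gain over controls, blank-subtracted / Measured by: luciferase luminescence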
Each line names hits and unclear results; the compound was inactive in the other large screens. Shown is part of a subset that was picked to be rich in hits.

CCn1c(=O)c2c(nc3n2CCCN3c2cccc(C)c2)n(C)c1=O	none (no result: Lmaj promast)
Cc1ccc(Sc2ccc([N+](=O)[O-])cc2[N+](=O)[O-])nc1	Lmaj promast 58
Cc1nnc2n(c1=O)N=C(c1ccc(Cl)cc1)CS2	Lmaj promast 80
COc1ccc(N(CC(=O)Nc2nc3ccc(C)cc3s2)S(=O)(=O)c2c(C)nn(C)c2C)cc1	Lmaj promast 65.9
CC(=O)Nc1ccccc1P(=O)(c1ccccc1)c1ccccc1OC(C)=O (configuration not stated)	none (no result: Lmaj promast)
CCC(C)Nc1nc2c(c(=O)n(C)c(=O)n2C)n1C (configuration not stated)	none (no result: Lmaj promast)
O=S(=O)(/N=C(/Nc1ccc(F)cc1F)c1ccc(Cl)cc1)c1ccccc1	none (no result: S1P3 antagonist)
COC(=O)CCNC(=O)Cn1cnc2sc3c(c2c1=O)CCCC3	none
Cc1cccc2sc(NNC(=O)c3ccc(S(=O)(=O)N4CCCC(C)C4)cc3)nc12 (configuration not stated)	Lmaj promast 95.9 (no result: Mdm2 ligase inh)
O=C(NCCCO)C(=O)NCc1ccncc1	none
Cc1c(Cc2ccccc2)sc(NC(=O)C(C)(C)C)c1C(N)=O	none
CCOc1ccc(/C=N/OCC(=O)NCc2ccco2)cc1	none
COC(=O)NC(NC(=S)Nc1ccc([N+](=O)[O-])cc1)C(Cl)(Cl)Cl (configuration not stated)	Lmaj promast 99 (no result: S1P3 antagonist, Mdm2 ligase inh)
COc1ccccc1N/C(=N/S(=O)(=O)c1ccc(C)cc1)c1ccc(Cl)cc1	Lmaj promast 99.9 (no result: S1P3 antagonist)
CCOC(=O)N1CCN(CCC(=O)Nc2ccc(OC(F)(F)F)cc2)CC1	Lmaj promast 91.6
CCSc1nnc(C)c2ccccc12	none (no result: Mdm2 ligase inh)
O=[N+]([O-])c1ccc(/C=N/n2cnc3ccccc32)s1	Lmaj promast 100.3
O=C(CN1CCc2ccccc2C1)NC1CCCC1	none
O=C(CNS(=O)(=O)c1cccc2nsnc12)NCc1ccc(Cl)cc1	none (no result: S1P3 antagonist)
O=C(CCCOc1ccc(Cl)cc1Cl)NN1CCOCC1	none
CCCCN(CC)C(=O)c1ccc(Cl)cc1	none
CCOc1ccc(CCNC(=O)Cn2ccc3ccccc3c2=O)cc1OCC	none
Cc1cc(C)n(-c2c(F)c(F)c(CO)c(F)c2F)n1	none (no result: S1P3 antagonist)
CNc1ccc(Br)cc(C(=O)/C=C/c2cc(OC)ccc2OC)c1=O	Lmaj promast 89 (no result: S1P3 antagonist)
c1ccc2cc(CN3CCOCC3)ccc2c1	Lmaj promast 54 (no result: S1P3 antagonist)
COc1ccc(Cn2nnnc2C(C(C)C)N(Cc2ccco2)Cc2cccs2)cc1 (configuration not stated)	Lmaj promast 77, S1P3 antagonist 54
COc1ccc(C)cc1NC(=O)c1cnc2scc(C)n2c1=O	none
Cc1ccc(OCC(O)CN2CCN(Cc3ccc4c(c3)OCO4)CC2)cc1C (configuration not stated)	Lmaj promast 91
CCCCc1nc2ccccc2c(NC(=O)CNC(C)(C)C)c1CCC	none (no result: S1P3 antagonist)
COc1cc(/C=C/C(=O)O)cc2c1OCCO2	none
Cc1cc2ncn(/N=C/c3ccc([N+](=O)[O-])s3)c2cc1C	Lmaj promast 100.4
CC(=O)N1CCc2cc(Br)cc(S(=O)(=O)N3CCCCCC3)c21	none
Cc1cc(C)c(S(=O)(=O)c2c(C)cccc2C)c(Cl)n1	Lmaj promast 100 (no result: S1P3 antagonist)
Cc1ccc(N2C(=O)N(Cc3ccccc3C)c3ccccc3S2(=O)=O)cc1	none
CCN(CC)S(=O)(=O)c1ccc(N=NC2=C(O)CC(C)(C)CC2=O)cc1	Lmaj promast 80
COc1ccccc1NC(=O)c1ccc2snnc2c1	Lmaj promast 99
Cc1sc2nc(CN(C(=O)NC3CCCCC3)C3CCCC3)[nH]c(=O)c2c1C	none (no result: S1P3 antagonist)
Cc1ccccc1OCc1n(CC(=O)OC2CC(C)CCC2C(C)C)c2ccccc2[n+]1C (configuration not stated)	Lmaj promast 101
CCC(C)(C)n1nnnc1CN(Cc1ccc(Cl)cc1)Cc1ccco1	Lmaj promast 56
CCOc1cc(S(=O)(=O)N2CCN(CC)CC2)ccc1Cl	Lmaj promast 90
Cc1nc([N+](=O)[O-])c(Sc2nc3ccc([N+](=O)[O-])cc3[nH]2)n1Cc1ccccc1	Lmaj promast 54
COc1ccc(CCNC(=O)c2ccccc2N(C)S(=O)(=O)c2ccccc2)cc1	Lmaj promast 80
COC(=O)[C@@H]1C[C@@]2(O)[C@H](O)[C@H](O)[C@H](O)C[C@H]2N1Cc1ccc(-c2ccccc2)cc1	none (no result: S1P4 antag, Lmaj promast, S1P4 ag, S1P3 antagonist)
COCCCNC(=O)CN(c1cc(Cl)ccc1OC)S(C)(=O)=O	none (no result: Mdm2 ligase inh)
COc1ccc(CCNC(=O)CCc2ccc(S(=O)(=O)NCC(C)C)cc2)cc1OC	none
O=C(CN1CCN(c2ccc(O)cc2)CC1)Nc1cc([N+](=O)[O-])ccc1Cl	none
O=C1CC(N(CCc2ccccc2)C(=S)Nc2cc(Cl)ccc2Cl)C(=O)N1c1c(Cl)cccc1Cl (configuration not stated)	Lmaj promast 99 (no result: S1P3 antagonist)
COc1ccc(C2CC(c3ccc(Br)cc3)=NN2C(=O)CN2CCCC2)cc1 (configuration not stated)	none (no result: Lmaj promast)
CC(NC(=O)C(=O)NN=C1CCCC1)c1ccccc1 (configuration not stated)	none
O=[N+]([O-])c1cc(Br)cc(/C=N/n2cnnc2)c1O	none
O=C(COC(=O)c1cc(S(=O)(=O)N2CCOCC2)ccc1O)NCCc1ccccc1	none (no result: S1P3 antagonist)
CCN1/C(=C\C(C)=O)Sc2ccc(OC)cc21	none (no result: S1P3 antagonist)
Cc1ccccc1Nc1nnc(SCC(=O)N(C)C2CCS(=O)(=O)C2)s1 (configuration not stated)	none
CCOc1cccc(OCCCCN2CCOCC2)c1	Lmaj promast 92.6
COc1cccc(OCCCCCCN2CCOCC2)c1	Lmaj promast 99.8 (no result: S1P3 antagonist)
O=C(O)CSc1nnc(CSc2nc3ccccc3s2)n1-c1ccccc1	none
COc1ccccc1OCC(=O)N/N=C1/SCC(=O)N1Cc1ccccc1	none (no result: S1P3 antagonist)
O=C(N/C(=C\c1cccc([N+](=O)[O-])c1)C(=O)N1CCOCC1)c1ccc([N+](=O)[O-])cc1	none
CCN(C(=O)COc1cccc2cccnc12)C1CCS(=O)(=O)C1 (configuration not stated)	none
O=S(=O)(c1ccc(NC(=S)NCCC(c2ccccc2)c2ccccc2)cc1)N1CCOCC1	Lmaj promast 60
OC(COc1c(Cl)cc(Cl)cc1Cl)CN1CCCCC1 (configuration not stated)	Lmaj promast 97
CCN(c1ccccc1)S(=O)(=O)c1ccc(Cl)c(C(=O)NCCc2ccc(OC)cc2)c1	Lmaj promast 89
O=C(Nc1ccc(Cl)c(C(F)(F)F)c1)NC1CC2CCCC(C1)N2C1CC1 (configuration not stated)	Lmaj promast 59.5 (no result: S1P3 antagonist, Mdm2 ligase inh)
COc1cc2c(cc1NC(=O)CSc1nnc(Cc3cccs3)n1Cc1ccco1)oc1ccccc12	Lmaj promast 90.7 (no result: S1P3 antagonist)
